The values below come from ChEMBL document CHEMBL1138360, “Hypoxia-selective 3-alkyl 1,2,4-benzotriazine 1,4-dioxides: the influence of hydrogen bond donors on extravascular transport and antitumor activity” (J Med Chem, 2007).

For series [1], the system named is HT-29. Briefly: Ratio of IC50 for HT29 cells in aerobic condition to IC50 for HT29 cells in hypoxic condition after 4 hrs. The class given is functional, Homo sapiens. The gist of the method:
(§1)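 Aerobic and anoxic (H2/Pd chamber) IC50s measured in the same experiment after 4 h exposure, HT29 or SiHa cells. Ratio computed as aerobic IC50/anoxic IC50.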

Series [2] concerns SiHa. Briefly: Ratio of IC50 for SiHa cells in aerobic condition to IC50 for SiHa cells in hypoxic condition after 4 hrs. The class given is functional, Homo sapiens. The gist of the method: as §1
The subject of series [3] is HT-29. The series can be described thus: Antitumor activity against HT29 tumor inoculated in CD1 nude mouse at 750 umol/kg, ip administered 5 mins after gamma irradiation by excision assay relative to radiation alone. The class given is functional, Homo sapiens. The gist of the method: (§2)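 HT29 xenografts in nude CD-1 mice received 20 Gy γ radiation, then a single i.p. drug dose 5 min later, at 100% or 75% of MTD. Tumors excised 18 h afterwards, dissociated to single cells and plated for clonogens/g tumor. Hypoxic cell kill = log(clonogens/g, radiation only) − log(clonogens/g, radiation + drug).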

Series [4] in a line: Terminal half life in CD1 mouse plasma at 750 umol/kg, ip. The class given is ADME, organism-based. The gist of the method:
(§3)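 Single i.p. dose to homozygous nude CD-1 Foxn1nu mice, at 75 or 100% of MTD (MTD set by 1.33-fold dose steps; highest dose without death, >15% weight loss or severe morbidity in any of six mice). Total drug measured in plasma by HPLC. AUC, Cmax and terminal t½ derived noncompartmentally. Measured levels taken as free drug.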

Series [5] in a line: AUC (0 to infinity) in CD1 mouse plasma at 750 umol/kg, ip. The format is ADME, organism-based. Also noted: dose 750 umol/kg, time infinity, route intraperitoneal. In outline:
as §3

The test system of series [6] is HT-29. Briefly: Diffusion coefficient, D in aerobic HT29 multicellular layers. The class given is ADME, cell-based. To be noted: human. The gist of the method: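 Drug flux measured through HT29 multicellular layers on Teflon support membranes under 95% O2 at 37 °C, 50 µM initial donor concentration. Donor and receiver levels fitted with a diffusion model. Layer thickness estimated from flux of internal standard urea.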

Series [7] deals with HT-29. The series can be described thus: Cell viability in anoxic HT29 cells assessed as drug level providing 10% surviving fraction by clonogenic assay. To be noted: human. The class given is cell-based.
Series [8] concerns HT-29. The series can be described thus: Drug penetration in anoxic HT29 cells assessed as penetration half distance. The class given is ADME, cell-based. To be noted: human.
Series [9] can be described thus: Cmax in CD1 mouse plasma at 750 umol/kg, ip. The format is ADME, organism-based. Also noted: dose 750 umol/kg, route intraperitoneal. In outline:
as §3

For series [10], the system named is HT-29. The series can be described thus: Cytotoxicity against HT29 cells under hypoxic condition after 4 hrs. The class given is functional, cell-based. To be noted: Homo sapiens, HT-29, 4 h. In outline:
(§4)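 HT29 or SiHa cells exposed to drug for 4 h in 96-well plates under anoxia (H2/Pd anaerobic chamber). IC50 determined.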

Series [11] relates to SiHa. The series can be described thus: Cytotoxicity against SiHa cells under hypoxic condition after 4 hrs. The class given is functional, cell-based. To be noted: Homo sapiens. In outline:
as §4

Series [12] deals with HT-29. Briefly: Antitumor activity against HT29 tumor inoculated in CD1 nude mouse at 1000 umol/kg, ip relative to control.
The nature of series [13]: Toxicity in ip dosed CD1 mouse. The format is organism-based. Particulars: in vivo. The gist of the method: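 Single i.p. doses given to homozygous nude CD-1 Foxn1nu mice, with the vehicle formulated per compound. Doses escalated in 1.33-fold increments. MTD was defined as the highest dose causing no mortality, no body weight loss >15% and no other severe morbidity in any of six mice.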

The test system of series [14] is HT-29. The series can be described thus: Antitumor activity against HT29 tumor inoculated in CD1 nude mouse at 316 umol/kg, ip administered 5 mins after gamma irradiation by excision assay relative to radiation alone. The class given is functional, Homo sapiens. In outline:
as §2

Series [15] is described as follows: Terminal half life in CD1 mouse plasma at 316 umol/kg, ip. The class given is ADME, organism-based. The gist of the method: as §3
The nature of series [16]: AUC (0 to infinity) in CD1 mouse plasma at 316 umol/kg, ip. The class given is ADME, organism-based. Also noted: dose 316 umol/kg, time infinity, route intraperitoneal. In outline: as §3
The nature of series [17]: Cmax in CD1 mouse plasma at 316 umol/kg, ip. Also noted: dose 316 umol/kg, route intraperitoneal. The class given is ADME, organism-based. In outline:
as §3

A short description of series [18]: Cmax in CD1 mouse plasma at 133 umol/kg, ip. The format is ADME, organism-based. Also noted: dose 133 umol/kg, route intraperitoneal. The gist of the method:
as §3

A short description of series [19]: Terminal half life in CD1 mouse plasma at 133 umol/kg, ip. The format is ADME, organism-based. In outline:
as §3

Series [20] in a line: AUC (0 to infinity) in CD1 mouse plasma at 133 umol/kg, ip. The class given is ADME, organism-based. Also noted: dose 133 umol/kg, route intraperitoneal, time infinity. In outline: as §3

By half-life is commonly meant how long it takes for the measured level to halve. For orientation: AUC(0-inf) means total exposure, with the tail of the curve extrapolated. What is called Cmax is the highest concentration seen after dosing. What is called IC50 is the midpoint of a concentration-inhibition curve. Read a low IC50 as greater potency. Consider `CCc1n[n+]([O-])c2ccc(OCCCN3CCOCC3)cc2[n+]1[O-]`, for which the “Ratio IC50” value in the series with HT-29 [1] is reported as 153; in the series on SiHa [2] it was 217. The Activity in the series on HT-29 [3] came out at 1.66%; in the series with HT-29 [7], 38.6 µM·h; with HT-29 [8] it was 64 µM; with HT-29 [12], 0.14%. Moreover, the half-life in series [4] was 34.8 min. This compound showed an AUC(0-inf) in series [5] of 162 µM·h. In the series with HT-29 [6], the D was 7.48 10^-7cm2/sec. This compound returned a Cmax in series [9] of 150 µM. Further, the IC50 was found to be 6800 nM with HT-29 [10] and 4300 nM in the series with SiHa [11]. Moreover, the MTD in series [13] worked out at 1000 µmol/kg.

Turning to `CCc1n[n+]([O-])c2cc(OCCCN3CCOCC3)ccc2[n+]1[O-]`, the entries for the “Ratio IC50” value in the series with HT-29 [1] and in the series with SiHa [2] were 147 and 181, respectively. For the same compound, the Activity with HT-29 [14] came out at 0.98%; with HT-29 [7], 7.1 µM·h. This compound showed a half-life in series [15] of 36 min. In the series with HT-29 [8], the Penetration half distance was 34 µm. Moreover, in [16], the AUC(0-inf) is 33 µM·h. In series [17], this compound returned a Cmax of 30.1 µM. The figures for the IC50 in the series on HT-29 [10] and with SiHa [11] were 3000 nM and 1300 nM, respectively. Besides, the MTD in series [13] came to 421 µmol/kg.

Regarding `CCc1n[n+]([O-])c2ccc(OCCN3CCCCC3)cc2[n+]1[O-]`, the “Ratio IC50” value in the series with HT-29 [1] was determined as 254; with SiHa [2], 302. The Cmax in [18] was found to be 9.8 µM. In series [19], the half-life was found to be 25 min. The Activity in the series on HT-29 [7] is 6.8 µM·h. Further, in the series with HT-29 [8], the Penetration half distance amounted to 34 µm. Further, the AUC(0-inf) in [20] was 7.75 µM·h. The IC50 in the series on HT-29 [10] was 1500 nM; in the series on SiHa [11] it was 1000 nM. This compound yielded an MTD in series [13] of 178 µmol/kg.
